# Experimental data published in publication PMC4390023 (The British journal of nutrition, 2013).
# Entries after “also recorded” stand apart in the source; their conditions may differ.
# Legend:
# [1] = Study 1 tissue and serum ROH, αR and DR by HPLC; assay type: in vivo, rat; conditions: for Lung ROH concentration / Spleen ROH concentration: rats, 50 nmol/d oral, 5 weeks, mean, n 10
# Study 1 growth assay = assay type: in vivo, rat; conditions: for Area-under-the growth curve, difference from control / Bioactivity from area-under-the growth curve, % of retinol / Bioactivity from final body weight, % of retinol / Final body weight / Area-under-the growth curve: rats, 50 nmol/d for 5 weeks; for Bioactivity from area-under-the growth curve, % of retinol: control subtracted, relative to retinol group; for Bioactivity from final body weight, % of retinol: difference from control relative to retinol group; for Final body weight / Area-under-the growth curve: mean, n 10; for Area-under-the growth curve: trapezoidal; for Bioactivity compared with retinol: from body weights and area-under-the-response curves, equimolar 50 nmol/d
# Outline: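 Weanling (21-d) male Sprague Dawley rats (n 40) were fed a vitamin A-deficient diet and weighed daily. At week 9 they were split into four weight-matched groups (n 10) and given 50 nmol/d oral retinoid acetate in 100 µl cottonseed oil, or vehicle alone. Rats were killed 5 weeks after dosing began. Body-weight AUC was by trapezoidal approximation, and bioactivity from ending weights versus the retinol group. ANOVA; means (SD).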
# [2] = Study 3 retinol and α-retinol in liver, kidney and serum after the final dose; assay type: in vivo, rat; conditions: for Liver αR: 3.5 µmol/day for 21 days, n 5
# [3] = cited from earlier work; for Estimates of bioactivity in rats, that of ROH: ref estimates of the 1950's
# apo-RBP = conditions: cited from earlier work
# [4] = Study 2 interaction study: graded αR with 70 nmol ROH/d, serum and liver; assay type: in vivo, rat; conditions: for Liver αR / Total dose liver retention: 3 weeks
# Outline: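 Each received oral daily 70 nmol reference retinoid plus 0, 17.5, 35 or 70 nmol test retinoid (as acetate) in 100 µl cottonseed oil. Rats were killed after 3 weeks. Serum and saponified liver were run on isocratic C18 HPLC-UV in acetonitrile:water 87.5:12.5 with 10 mM ammonium acetate. ANOVA; means (SD).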
# [5] = Study 3 toxicity study: serum chemistry panel and liver histology; assay type: in vivo, rat; conditions: 3.5 µmol/d for 21 d; for Hepatotoxicity: rats killed 1, 8 and 15 d after the last dose
# [6] = in vitro and in vivo models; cited from earlier work
# [7] = high doses given to dams; not to the extent of retinoic acid alone; cited from earlier work
# retinol transporter = conditions: cited from earlier work
# [8] = rats maintained on DR; cited from earlier work
# RARβ = conditions: cited from earlier work
# RARγ = conditions: cited from earlier work
# RARα = conditions: cited from earlier work
# [9] = given intraperitoneally; cited from earlier work
smiles,measurement,setting,value
"CC1=C(/C=C/C(C)=C/C=C/C(C)=C/CO)C(C)(C)CCC1 [Retinol, retinol, reference compound]",Kidney ROH relative to liver ROH,[1]; study 1,7 times
same,"Liver reserves, times less than deficiency cut-off (<70 nmol ROH/g liver)","[1]; study 1, ROH group",14 times
same,"Area-under-the growth curve, difference from control",Study 1 growth assay,787
same,"Bioactivity from area-under-the growth curve, % of retinol",Study 1 growth assay,100%
same,"Bioactivity from final body weight, % of retinol",Study 1 growth assay,100%
same,Final body weight,Study 1 growth assay,546 g
same,Area-under-the growth curve,Study 1 growth assay,1654 g·days
"CC1=CCCC(C)(C)C1/C=C/C(C)=C/C=C/C(C)=C/CO (stereo not drawn) [α-Retinol, α-retinol]","α-Retinyl esters circulating in the blood, share of total retinol",[2]; at αR concentrations >1.7 µmol/g liver,> 10%
same,"Activity relative to retinol (ROH), growth-promoting activity in rats",[3],2.1%
same,Bioactivity,[3],2.6%
same,Biopotency versus US Pharmacopeia Vitamin A Reference Standard,[3]; rat growth and liver storage bioassays,approximately 2%
same,"Estimates of bioactivity in rats, that of ROH",[3],2%
same,Biopotency of all-trans-retinyl acetate,[3]; ref previous reports,2%
same,Binding in vitro with apo-RBP,apo-RBP,failed to bind
same,Lung ROH concentration,[1],not detected
same,Spleen ROH concentration,[1],not detected
same,Cumulative αR doses recovered in the liver,"[1]; study 1, ROH not made available",0.3%
same,Serum ROH concentration,"[1]; study 1, rats fed 50 nmol/d",≤ 0.10 µmol/L
same,Liver αR,[4]; 17.5 nmol αR/d + 70 nmol ROH/d,262 (SD 34) nmol/liver
same,Total dose liver retention,[4]; 17.5 nmol αR/d + 70 nmol ROH/d,71.3%
same,Liver αR,[4]; 35 nmol αR/d + 70 nmol ROH/d,449 (SD 23) nmol/liver
same,Total dose liver retention,[4]; 35 nmol αR/d + 70 nmol ROH/d,61.1%
same,Liver αR,[4]; 70 nmol αR/d + 70 nmol ROH/d,893 (SD 138) nmol/liver
same,Total dose liver retention,[4]; 70 nmol αR/d + 70 nmol ROH/d,60.7%
same,Serum αR,"[4]; study 2, 17.5-70 nmol αR/d + 70 nmol ROH/d",undetectable
same,Cumulative αR doses recovered in the liver,"[4]; study 2, with 70 nmol ROH/d",61–71%
same,Toxicity compared with control rats,[5],No toxicity was evident
same,Hepatotoxicity,[5],no hepatotoxicity occurred
same,Stellate cell hypertrophy,"[5]; liver sections, hematoxylin and eosin",No stellate cell hypertrophy was detected
same,Induction of signs of hypervitaminosis A,[6],very effective at inducing signs of hypervitaminosis A
same,Growth rate relative to ROH,"Study 1 growth assay; classic growth assay, 50 nmol/d",about 50%
same,Bioactivity compared with retinol,Study 1 growth assay,40–50%
same,"Area-under-the growth curve, difference from control",Study 1 growth assay,298
same,Final body weight,Study 1 growth assay,508 g
same,Area-under-the growth curve,Study 1 growth assay,1165 g·days
"CC(=O)OC/C=C(C)/C=C/C=C(C)/C=C/C1=C(C)C=CCC1(C)C [3,4-didehydroretinyl acetate]",Terata in fetuses,[7],caused terata in fetuses
"CC1=C(/C=C/C(C)=C/C=C/C(C)=C/CO)C(C)(C)CC=C1 [3,4-Didehydroretinol, 3,4-didehydroretinol]",Biological activity compared with ROH,[3],40%
same,"Estimates of bioactivity in rats, that of ROH",[3],40%
same,Rate of carriage by the retinol transporter from the intestine,retinol transporter,at the same rate as ROH
same,Lung ROH concentration,[1],not detected
same,Spleen ROH concentration,[1],not detected
same,"Serum DR in DR-dosed rats, times less than serum ROH in ROH-dosed rats",[1]; study 1,2.6 times
same,Retina integrity,[8],normal retina integrity
same,Bioactivity compared with retinol,Study 1 growth assay,120–130%
same,"Area-under-the growth curve, difference from control",Study 1 growth assay,1000
same,"Bioactivity from area-under-the growth curve, % of retinol",Study 1 growth assay,127%
same,"Bioactivity from final body weight, % of retinol",Study 1 growth assay,119%
same,Final body weight,Study 1 growth assay,560 g
same,Area-under-the growth curve,Study 1 growth assay,1867 g·days
"CC1=C(/C=C/C(C)=C/C=C/C(C)=C/C(=O)O)C(C)(C)CC=C1 [3,4-Didehydroretinoic acid]",Affinity for RARβ,RARβ,same affinity as retinoic acid
same,Affinity for RARγ,RARγ,same affinity as retinoic acid
same,Affinity for RARα,RARα,same affinity as retinoic acid
"CC(=O)OC/C=C(C)/C=C/C=C(C)/C=C/C1=C(C)CCCC1(C)C [retinyl acetate, reference compound]",Terata in fetuses,[7],caused terata in fetuses
CC(=O)OC/C=C(C)/C=C/C=C(C)/C=C/C1C(C)=CCCC1(C)C (stereo not drawn) [α-retinyl acetate],Liver αR,[2]; day 1 after final dose,2300 nmol/g
same,Liver αR,[2]; day 8 after final dose,1750 nmol/g
same,Liver αR,[2]; day 15 after final dose,1770 nmol/g
same,Growth of hamsters,[9],sustains growth of hamsters
same,Hepatotoxicity,[5],No hepatic toxicity was observed; also recorded: No hepatotoxicity was noted
